ChEMBL document CHEMBL1123469, “Synthesis and activity of 6-aryl-3-(hydroxypolymethyleneamino)pyridazines in animal models of epilepsy” (1986)

Tests used:
Format in all cases: functional
Mus musculus [1] = assay: Evaluated for Bicuculline-induced lethality (anticonvulsant activity) when administered 100 mg/kg orally in mice.; details: route oral
Procedure, shortened: (§1)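 Female Swiss albino CD1 mice (18-23 g), oral dosing (20 mL/kg); test compounds dissolved in dilute HCl (pH 3), reference drugs suspended in 5% gum tragacanth. Bicuculline challenge, scoring protection from seizures and from lethality. […] Weakly active agents reported as percent protected at the stated dose.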

Mus musculus [2] = assay: Evaluated for anticonvulsant activity when administered orally in mice by Maximal electroshock (MES).; details: po
Procedure, shortened: (§2)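 Female Swiss CD1 mice (18-23 g), groups of 10, were dosed orally at 20 mL/kg. Test compounds were given in dilute HCl (pH 3) and references in 5% gum tragacanth, 60 min before a 60-V alternating current for 0.3 s through corneal electrodes. Protection meant abolition of the hindlimb tonic extensor component.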

Mus musculus [3] = assay: Evaluated for the sedative property by the rotarod test at 100 mg/kg.
Procedure, shortened: (§3)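 Motor coordination was tested on the rotorod in groups of 10 female Swiss CD1 mice (18-23 g). Drug or vehicle was given orally, test compounds in dilute HCl (pH 3), 60 min before testing.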

Mus musculus [4] = assay: Evaluated for Bicuculline-induced seizures (anticonvulsant activity) when administered at 100 mg/kg orally in mice.; details: route oral
Procedure, shortened: (§4)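 Female Swiss CD1 mice (18-23 g) were dosed orally at 20 mL/kg, test compounds in dilute HCl (pH 3) and references in gum tragacanth. Protection against bicuculline- or pentylenetetrazole-induced clonic/tonic seizures and lethality was scored.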

Mus musculus [5] = assay: Evaluated for Bicuculline-induced lethality (anticonvulsant activity) when administered orally in mice.; details: po; procedure, shortened: as §1
Mus musculus [6] = assay: Anticonvulsant activity when administered 100 mg/kg orally in mice Maximal electroshock (MES); details: route oral; procedure, shortened: as §2
Mus musculus [7] = assay: Evaluated for Bicuculline-induced seizures (anticonvulsant activity) when administered orally in mice.; details: po; procedure, shortened: as §4
Mus musculus [8] = organism: Mus musculus; assay: Sedative property by the rotarod test; procedure, shortened: as §3

| Structure (SMILES) | Protected (Mus musculus [1]) | ED50 (Mus musculus [2]) | Protected (Mus musculus [3]) | Protected (Mus musculus [4]) | ED50 (Mus musculus [5]) | Protected (Mus musculus [6]) | ED50 (Mus musculus [7]) | ED50 (Mus musculus [8]) |
| --- | --- | --- | --- | --- | --- | --- | --- | --- |
| CNC(=O)OC1CCN(c2ccc(-c3ccc(F)cc3)nn2)CC1 | 30% | 40 mg/kg | 20% | 40% | – | – | – | – |
| O=[N+]([O-])c1ccccc1-c1ccc(N2CCC(O)CC2)nn1 | – | – | 0% | – | 57 mg/kg | – | – | – |
| OC1CCN(c2ccc(-c3cccc(C(F)(F)F)c3)nn2)CC1 | – | – | 50% | 0% | – | – | – | – |
| OC1CCN(c2ccc(-c3ccsc3)nn2)CC1 | 20% | – | 0% | 10% | – | 80% | – | – |
| CNC(=O)OC1CCN(c2ccc(-c3ccc(Cl)cc3Cl)nn2)CC1 | – | 5.5 mg/kg | – | – | 1.4 mg/kg | – | 1.4 mg/kg | 20 mg/kg |
| CC(=O)OC1CCN(c2ccc(-c3ccc(Cl)cc3Cl)nn2)CC1 | – | 14 mg/kg | – | – | 8.3 mg/kg | – | 9.8 mg/kg | 70 mg/kg |
| CNC(=O)OC1CCN(c2ccc(-c3ccc(Cl)cc3)nn2)CC1 | – | – | 0% | 20% | – | 20% | – | – |
| CNC(=O)OC1CCN(c2ccc(-c3cccs3)nn2)CC1 | 20% | – | 10% | 0% | – | 10% | – | – |
| Clc1ccccc1-c1ccc(N2CCC3(CC2)OCCO3)nn1 | 30% | – | 0% | 40% | – | – | – | – |
| OC1CCN(c2ccc(-c3ccccc3)nn2)CC1 | – | – | 0% | – | 41 mg/kg | – | – | – |
| CNC(=O)OC1CCN(c2ccc(-c3cccc(Cl)c3)nn2)CC1 | 0% | – | 0% | 10% | – | 40% | – | – |
| C/N=C(\S)OC1CCN(c2ccc(-c3ccccc3Cl)nn2)CC1 | – | 35 mg/kg | – | – | 20 mg/kg | – | 20 mg/kg | – |
| OC1CCN(c2ccc(-c3ccc(F)cc3)nn2)CC1 | – | – | 50% | 10% | – | – | – | – |
| OC1CCN(c2ccc(-c3cccc4ccccc34)nn2)CC1 | 0% | – | 0% | 40% | – | – | – | – |
| O=[N+]([O-])c1ccc(-c2ccc(N3CCC(O)CC3)nn2)cc1 | – | – | – | – | 57 mg/kg | 40% | 54 mg/kg | – |
| CCCCNC(=O)OC1CCN(c2ccc(-c3ccccc3Cl)nn2)CC1 | – | – | 0% | 0% | – | 20% | – | – |
| CN(C)C(=O)OC1CCN(c2ccc(-c3ccccc3Cl)nn2)CC1 | – | – | – | – | 1.1 mg/kg | – | – | 8.4 mg/kg |
| OC1CCN(c2ccc(-c3ccccc3F)nn2)CC1 | – | – | 0% | – | 34 mg/kg | – | – | – |
| OC1CCN(c2ccc(-c3ccc(Cl)c(Cl)c3)nn2)CC1 | 20% | – | 100% | 0% | – | 25% | – | – |
| OC1CCCN(c2ccc(-c3ccccc3Cl)nn2)C1 (configuration not stated) | – | – | 0% | 0% | – | 15% | – | – |
| OC1CCN(c2ccc(-c3cccc(Cl)c3)nn2)CC1 | 40% | – | 40% | 10% | – | – | – | – |
| OC1CCN(c2ccc(-c3ccc(Cl)s3)nn2)CC1 | – | – | 0% | 50% | – | 30% | – | – |
| CCCCNC(=O)OC1CCN(c2ccc(-c3ccc(Cl)cc3)nn2)CC1 | – | – | 0% | 0% | – | 0% | – | – |
| CNC(=O)OC1CCN(c2ccc(-c3ccccc3Cl)nn2)CC1 | – | – | – | – | 9 mg/kg | – | – | 37 mg/kg |
